Data as given in ChEMBL document CHEMBL1159098, “A new series of flavones, thioflavones, and flavanones as selective monoamine oxidase-B inhibitors” (Bioorg Med Chem, 2010).

How the values were obtained:
[1] = target: T1, Amine oxidase [flavin-containing] A (Homo sapiens, UniProt P21397); experiment: Inhibition of human recombinant MAOA expressed in BTI-TN-5B1-4 cells at 100 uM by para-tyramine oxidation assay; assay type: cell-based; details: for inhibition at 100 µM: BTI-TN-5B1-4, human; for inhibition (INH): human, bti-tn-5b1-4, 100 µM
T1 sequence (P21397 whole entry): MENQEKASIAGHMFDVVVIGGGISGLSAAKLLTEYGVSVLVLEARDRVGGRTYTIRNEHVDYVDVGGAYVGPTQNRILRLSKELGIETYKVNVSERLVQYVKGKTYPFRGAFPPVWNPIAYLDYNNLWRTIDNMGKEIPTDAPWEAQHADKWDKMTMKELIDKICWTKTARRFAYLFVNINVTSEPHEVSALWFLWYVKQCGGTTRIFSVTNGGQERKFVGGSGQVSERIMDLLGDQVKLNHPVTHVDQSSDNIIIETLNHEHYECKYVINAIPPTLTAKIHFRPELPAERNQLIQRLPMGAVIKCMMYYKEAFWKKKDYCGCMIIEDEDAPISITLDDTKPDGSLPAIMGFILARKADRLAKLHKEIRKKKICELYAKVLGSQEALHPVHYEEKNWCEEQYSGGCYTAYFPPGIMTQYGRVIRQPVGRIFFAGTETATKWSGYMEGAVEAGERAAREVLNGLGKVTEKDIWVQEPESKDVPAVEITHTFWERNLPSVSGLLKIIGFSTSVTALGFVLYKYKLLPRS

[2] = species on record: Homo sapiens; experiment: Selectivity for human MAOB over human MAOA
How it was run: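 Selectivity index = IC50(hMAO-A)/IC50(hMAO-B), both from Amplex Red/p-tyramine fluorimetric assays on insect-cell recombinant enzymes.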

[3] = target: T2, Amine oxidase [flavin-containing] B (Homo sapiens, UniProt P27338); assay type: cell-based, BTI-TN-5B1-4
T2 sequence (P27338 whole entry): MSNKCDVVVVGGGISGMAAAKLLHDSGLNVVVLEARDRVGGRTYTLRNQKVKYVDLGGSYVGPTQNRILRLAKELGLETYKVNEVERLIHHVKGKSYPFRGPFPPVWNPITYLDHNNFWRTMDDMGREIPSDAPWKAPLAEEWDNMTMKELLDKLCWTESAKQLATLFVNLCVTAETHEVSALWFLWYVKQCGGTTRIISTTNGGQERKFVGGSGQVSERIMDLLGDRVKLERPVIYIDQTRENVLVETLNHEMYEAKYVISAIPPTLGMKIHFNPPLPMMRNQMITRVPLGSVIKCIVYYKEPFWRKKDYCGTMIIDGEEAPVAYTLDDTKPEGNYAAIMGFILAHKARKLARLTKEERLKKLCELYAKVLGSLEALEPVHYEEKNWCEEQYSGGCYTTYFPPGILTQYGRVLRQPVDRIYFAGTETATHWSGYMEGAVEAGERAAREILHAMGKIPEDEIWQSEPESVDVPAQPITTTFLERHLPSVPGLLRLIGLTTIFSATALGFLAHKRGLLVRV

[4] = target: T2, Amine oxidase [flavin-containing] B; experiment: Inhibition of human recombinant MAOB expressed in BTI-TN-5B1-4 cells at 100 uM by para-tyramine oxidation assay; assay type: cell-based; details: for inhibition at 100 µM: BTI-TN-5B1-4, human; for inhibition (INH): human, bti-tn-5b1-4, 100 µM
[5] = target: T2, Amine oxidase [flavin-containing] B; experiment: Inhibition of human MAOB
How it was run: (§1)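 Recombinant human MAO-A or -B as microsomes from baculovirus-infected BTI-TN-5B1-4 insect cells, dosed to oxidize 165 pmol p-tyramine/min in controls (A 1.1 µg, B 7.5 µg protein). Preincubated with inhibitor 15 min at 37 °C in 0.05 M sodium phosphate pH 7.4. Started with 1 mM p-tyramine, 200 µM Amplex Red, 1 U/ml HRP (final). Resorufin fluorescence (ex 545/em 590 nm) read over 15 min at 37 °C, background subtracted.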

[6] = target: T1, Amine oxidase [flavin-containing] A; experiment: Inhibition of human MAOA; how it was run: as §1
[7] = Inhibition of human monoamine oxidase

SMILES | Ratio IC50 [2] | IC50 [3] | inhibition (INH) [1] | other results
COc1ccc(-c2cc(=O)c3ccccc3o2)cc1 [4'-METHOXYFLAVONE] | > 3.6 | 27.9 µM | – | inhibition at 100 µM [1]: 40%
O=c1cc(-c2ccc(F)cc2)oc2cc(F)ccc12 | – | – | Not Active | –
COc1ccc(C2CC(=O)c3ccc(OC)cc3O2)cc1 (racemic) [LIQUIRITIGENIN DIMETHYL ETHER] | > 14 | 7.18 µM | Not Active | –
COc1ccc2c(=O)cc(-c3ccccc3)oc2c1 [7-METHOXYFLAVONE] | – | – | Not Active | inhibition at 100 µM [4]: 40%
O=c1cc(-c2ccc(O)c(O)c2)oc2cc(O)cc(O)c12 [LUTEOLIN] | – | – | – | IC50 [5]: 59.7 µM; IC50 [6]: 4.9 µM
COc1ccc2c(c1)O[C@@H](c1ccc(F)cc1)CC2=O | > 500 | 0.2 µM | Not Active | –
COc1ccc2c(=O)cc(-c3ccc(C)cc3)oc2c1 | > 8.8 | 11.3 µM | Not Active | –
O=C1CC(c2ccc(F)cc2)Oc2ccccc21 (racemic) | > 23 | 4.41 µM | Not Active | –
Cc1ccc(C2CC(=O)c3ccc(C)cc3O2)cc1 (racemic) | > 200 | 0.5 µM | Not Active | –
Cc1ccc([C@H]2CC(=O)c3ccc(C)cc3O2)cc1 | > 189 | 0.53 µM | Not Active | –
Cc1ccc2c(=O)cc(-c3ccccc3)oc2c1 [7-METHYLFLAVONE] | – | – | Not Active | inhibition (INH) [4]: Not Active
Cc1ccc2c(=S)cc(-c3ccccc3)oc2c1 | – | – | Not Active | inhibition at 100 µM [4]: 40%
Cc1ccc(-c2cc(=O)c3ccc(C)cc3o2)cc1 | – | – | – | inhibition at 100 µM [4]: 40%; inhibition at 100 µM [1]: 40%
Cc1ccc(-c2cc(=S)c3ccc(F)cc3o2)cc1 | > 62 | 1.61 µM | – | inhibition at 100 µM [1]: 40%
COc1ccc(C2CC(=O)c3ccccc3O2)cc1 (racemic) | > 45 | 2.2 µM | Not Active | –
COc1ccc(-c2cc(=S)c3ccc(F)cc3o2)cc1 | – | – | Not Active | inhibition at 100 µM [4]: 40%
COc1ccc2c(c1)OC(c1ccc(F)cc1)CC2=O (racemic) | > 588 | 0.17 µM | Not Active | –
Cc1ccc(-c2cc(=S)c3ccc(C)cc3o2)cc1 | > 15 | 6.72 µM | Not Active | –
O=C1CC(c2ccccc2)Oc2ccccc21 (racemic) [FLAVANONE] | > 35 | 2.87 µM | Not Active | –

SMILES | Ratio IC50 [2] | IC50 [3] | inhibition (INH) [1] | other results
Cc1ccc(-c2cc(=O)c3ccc(F)cc3o2)cc1 | > 23 | 4.33 µM | Not Active | –
COc1ccc2c(=O)cc(-c3ccc(F)cc3)oc2c1 | > 19 | 5.14 µM | Not Active | –
COc1cc(-c2cc(=O)c3c(O)c(OC)c(O)cc3o2)ccc1O [JACEOSIDINE] | – | – | – | IC50 [7]: 19 µM
COc1ccc2c(c1)OC(c1ccc(C)cc1)CC2=O (racemic) | > 182 | 0.55 µM | Not Active | –
Cc1ccc(-c2cc(=S)c3ccccc3o2)cc1 | > 15 | 6.69 µM | Not Active | –
COc1ccc(-c2cc(=O)c3ccc(C)cc3o2)cc1 | – | – | – | inhibition at 100 µM [4]: 40%; inhibition at 100 µM [1]: 40%
COc1ccc(-c2cc(=O)c3ccc(F)cc3o2)cc1 | > 75 | 1.34 µM | – | inhibition at 100 µM [1]: 40%
Cc1ccc([C@@H]2CC(=O)c3ccc(C)cc3O2)cc1 | > 169 | 0.59 µM | Not Active | –
O=c1c(O)c(-c2ccc(O)c(O)c2)oc2cc(O)cc(O)c12 [QUERCETIN] | – | – | – | IC50 [5]: 90 µM; IC50 [6]: 2.8 µM
O=c1cc(-c2ccccc2)oc2cc(F)ccc12 [7-FLUOROFLAVONE] | > 7.7 | 12.9 µM | – | inhibition at 100 µM [1]: 40%
COc1ccc(C2CC(=O)c3ccc(F)cc3O2)cc1 (racemic) | > 588 | 0.17 µM | Not Active | –
Cc1ccc2c(=S)cc(-c3ccc(F)cc3)oc2c1 | – | – | Not Active | inhibition at 100 µM [4]: 40%
Cc1ccc2c(c1)OC(c1ccccc1)CC2=O (racemic) | > 28 | 3.62 µM | Not Active | –
COc1ccc(-c2cc(=S)c3ccc(OC)cc3o2)cc1 | > 30 | 3.34 µM | Not Active | –
O=C1c2c(O)cc(O)cc2O[C@H](c2ccc(O)cc2)[C@H]1O [DIHYDROKAEMPFEROL] | – | – | – | IC50 [7]: 153 µM
COc1ccc2c(c1)O[C@H](c1ccc(F)cc1)CC2=O | > 625 | 0.16 µM | Not Active | –
COc1ccc2c(=S)cc(-c3ccc(C)cc3)oc2c1 | > 13 | 7.61 µM | – | inhibition at 100 µM [1]: 40%
O=c1cc(-c2ccc(F)cc2)oc2ccccc12 | – | – | – | inhibition at 100 µM [4]: 40%; inhibition at 100 µM [1]: 40%
Cc1ccc(C2CC(=O)c3ccc(F)cc3O2)cc1 (racemic) | > 625 | 0.16 µM | Not Active | –

SMILES | Ratio IC50 [2] | IC50 [3] | inhibition (INH) [1] | other results
COc1c(O)cc2oc(-c3ccc(O)c(O)c3)cc(=O)c2c1O [EUPAFOLIN] | – | – | – | IC50 [7]: 25 µM
Fc1ccc2c(=S)cc(-c3ccccc3)oc2c1 | – | – | – | inhibition at 100 µM [4]: 40%; inhibition at 100 µM [1]: 40%
O=C1CC(c2ccc(F)cc2)Oc2cc(F)ccc21 (racemic) | > 149 | 0.67 µM | Not Active | –
Fc1ccc(-c2cc(=S)c3ccc(F)cc3o2)cc1 | > 15 | 6.89 µM | Not Active | –
S=c1cc(-c2ccccc2)oc2ccccc12 | – | – | Not Active | inhibition at 100 µM [4]: 40%
COc1ccc2c(c1)OC(c1ccccc1)CC2=O (racemic) | > 68 | 1.47 µM | Not Active | –
COc1ccc2c(=S)cc(-c3ccccc3)oc2c1 | – | – | Not Active | inhibition at 100 µM [4]: 40%
O=C1CC(c2ccccc2)Oc2cc(F)ccc21 (racemic) | > 27 | 3.77 µM | Not Active | –
O=C1c2c(O)cc(O)cc2O[C@H](c2ccc(O)c(O)c2)[C@H]1O [(+)-TAXIFOLIN] | – | – | – | IC50 [7]: 155 µM
Cc1ccc(C2CC(=O)c3ccccc3O2)cc1 (racemic) | > 48 | 2.07 µM | Not Active | –
COc1ccc(-c2cc(=S)c3ccc(C)cc3o2)cc1 | – | – | Not Active | inhibition at 100 µM [4]: 40%
COc1ccc(-c2cc(=S)c3ccccc3o2)cc1 | > 208 | 0.48 µM | – | inhibition at 100 µM [1]: 40%
Fc1ccc(-c2cc(=S)c3ccccc3o2)cc1 | – | – | Not Active | inhibition (INH) [4]: Not Active
Cc1ccc2c(=O)cc(-c3ccc(F)cc3)oc2c1 | – | – | Not Active | inhibition at 100 µM [4]: 40%
O=c1cc(-c2ccccc2)oc2ccccc12 [FLAVONE] | – | – | – | inhibition (INH) [4]: Not Active; inhibition at 100 µM [1]: 40%
COc1ccc(-c2cc(=O)c3ccc(OC)cc3o2)cc1 [4,7-DIMETHOXYFLAVONE] | > 2 | 49.7 µM | Not Active | –
COc1ccc2c(=S)cc(-c3ccc(F)cc3)oc2c1 | – | – | Not Active | inhibition at 100 µM [4]: 40%
Cc1ccc(-c2cc(=O)c3ccccc3o2)cc1 | > 42 | 2.38 µM | Not Active | –
COc1ccc(C2CC(=O)c3ccc(C)cc3O2)cc1 (racemic) | > 30 | 3.35 µM | Not Active | –
